From ChEMBL document CHEMBL2016511, “Development of clickable active site-directed photoaffinity probes for γ-secretase” (Bioorg Med Chem Lett, 2012)
pIC50: −log10 of the molar value. Active and inactive are the calls of the source. No cut-off for these calls is given here.

Tests used:
[1] = Inhibition of gamma-secretase in CHO-APP cells assessed as amyloid beta-42 production using APP as substrate; type: cell-based; settings: Cricetulus griseus
[2] = biological target: Presenilin-1 (Homo sapiens) (UniProt P49768); assay: Binding affinity to PS1 N-terminal fragment in human HeLa cell membrane at 20 nM after 1 hr by photo-affinity based Western blot analysis; type: cell membranes
Summary of the method: (§1)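 HeLa membranes (800 μg in 1.2 mL PBS) incubated 1 h at 37 °C with probe at 20 nM, with or without 1 μM competitor GSI. Photoirradiated at ~350 nm for 30 min at 4 °C, then pelleted. Click with biotin-azide (0.1 mM), TCEP 1.0 mM, CuSO4 1.0 mM, TBTA 0.1 mM, 1 h at room temperature. Solubilized in RIPA, streptavidin pull-down, SDS-PAGE, Western blot with PS1-NTF, PS1-CTF or SPP antibodies.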

[3] = biological target: Presenilin-1 (Homo sapiens) (UniProt P49768); assay: Binding affinity to PS1 N-terminal fragment in human HeLa cell membrane at 20 nM after 1 hr by photo-affinity-based Western blot analysis in presence of GSI L458; type: cell membranes; summary of the method: as §1
[4] = biological target: Presenilin-1 (Homo sapiens) (UniProt P49768); assay: Binding affinity to PS1 N-terminal fragment in human HeLa cell membrane at 20 nM by photo-affinity in-gel fluorescence method; type: cell membranes
Summary of the method: (§2)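 HeLa membranes photolabeled with probe at 20 nM, with or without 1 μM competitor GSI L458, then ~350 nm irradiation. Click reaction with TAMRA-azide, then acetone precipitation to remove excess reagent. Resolubilized in loading buffer, separated by SDS-PAGE, and scanned for in-gel fluorescence of PS1-NTF and PS1-CTF bands. Coomassie staining confirmed equal loading.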

[5] = biological target: Presenilin-1 (Homo sapiens) (UniProt P49768); assay: Binding affinity to PS1 N-terminal fragment in human HeLa cell membrane at 20 nM by photo-affinity in-gel fluorescence method in presence of GSI L458; type: cell membranes; summary of the method: as §2
[6] = biological target: Presenilin-1 (Homo sapiens) (UniProt P49768); assay: Binding affinity to PS1 Carboxy-terminal fragment in human HeLa cell membrane at 20 nM after 1 hr by photo-affinity based Western blot analysis; type: cell membranes; summary of the method: as §1
HeLa = assay: Binding affinity to SPP in human HeLa cell membrane at 20 nM after 1 hr by photo-affinity based Western blot analysis; type: cell membranes; summary of the method: as §1
[7] = biological target: Presenilin-1 (Homo sapiens) (UniProt P49768); assay: Binding affinity to PS1 Carboxy-terminal fragment in human HeLa cell membrane at 20 nM by photo-affinity in-gel fluorescence method; type: cell membranes; summary of the method: as §2
[8] = biological target: Presenilin-1 (Homo sapiens) (UniProt P49768); assay: Binding affinity to PS1 Carboxy-terminal fragment in human HeLa cell membrane at 20 nM by photo-affinity in-gel fluorescence method in presence of GSI L458; type: cell membranes; summary of the method: as §2

| Structure (SMILES) | pIC50 [1] | Activity [2] | Activity [3] | Activity [4] | Activity [5] | Activity [6] | Activity (HeLa) | Activity [7] | Activity [8] |
| --- | --- | --- | --- | --- | --- | --- | --- | --- | --- |
| CC(C)C[C@H](NC(=O)[C@H](Cc1ccccc1)C[C@@H](O)[C@H](Cc1ccccc1)NC(=O)OC(C)(C)C)C(=O)N[C@@H](Cc1ccccc1)C(N)=O | 7.44 |  |  |  |  |  |  |  |  |
| CC(C)C[C@H](NC(=O)[C@H](Cc1ccccc1)C[C@@H](O)[C@H](Cc1ccccc1)NC(=O)c1ccc(C(=O)c2ccccc2)cc1)C(=O)N[C@@H](Cc1ccccc1)C(=O)NCCCCCNC(=O)CCCC[C@@H]1SC[C@@H]2NC(=O)N[C@@H]21 | 6.09 | Active | inactive |  |  |  |  |  |  |
| C#CCCCCNC(=O)[C@H](Cc1ccc(C(=O)c2ccccc2)cc1)NC(=O)[C@H](CC(C)C)NC(=O)[C@H](Cc1ccccc1)C[C@@H](O)[C@H](Cc1ccccc1)NC(=O)OC(C)(C)C | 8.40 | inactive |  | inactive | inactive | Active | Active | Active | inactive |
| C#CCCCCNC(=O)[C@H](Cc1ccccc1)NC(=O)[C@H](CC(C)C)NC(=O)[C@H](Cc1ccccc1)C[C@@H](O)[C@H](Cc1ccccc1)NC(=O)c1ccc(C(=O)c2ccccc2)cc1 | 6.00 | Active | inactive | Active | inactive | inactive | inactive | inactive | inactive |
| CC(C)C[C@H](NC(=O)[C@H](Cc1ccccc1)C[C@@H](O)[C@H](Cc1ccccc1)NC(=O)OC(C)(C)C)C(=O)N[C@@H](Cc1ccc(C(=O)c2ccccc2)cc1)C(=O)NCCCCCNC(=O)CCCC[C@@H]1SC[C@@H]2NC(=O)N[C@@H]21 | 7.52 |  |  |  |  |  |  |  |  |
